Experimental data from ChEMBL document CHEMBL1124009 (J Med Chem, 1988).

What was measured:
Mu-type opioid receptor = Mu-type opioid receptor (Rattus norvegicus, UniProt P33535); experiment: Binding affinity in competition with [3H]- CTOP in Opioid receptor mu 1 binding to rat brain membrane
Procedure, shortened: (§1)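 Brains (minus cerebellum) of male Sprague–Dawley rats (200–250 g) were homogenized, preincubated 30 min at 25 °C and centrifuged twice at 43000g. Homogenate at 0.5% final was incubated with 0.5 nM [3H]CTOP (μ) or 1.0 nM [3H]DPDPE (δ) in 50 mM Tris-HCl pH 7.4 with 5 mM MgCl2, BSA 1 mg/mL and 100 μM PMSF, 120 min at 25 °C, in duplicate. Nonspecific binding was taken with 1 μM naloxone; bound label was filtered and scintillation counted; curves were fit by nonlinear least squares.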

[1] = target: Delta-type opioid receptor (Rattus norvegicus, UniProt P33533); experiment: Binding affinity in competition with [3H]- DPDPE in Opioid receptor delta 1 binding to rat brain membrane; procedure, shortened: as §1
Chain of Delta-type opioid receptor (P33533 whole entry): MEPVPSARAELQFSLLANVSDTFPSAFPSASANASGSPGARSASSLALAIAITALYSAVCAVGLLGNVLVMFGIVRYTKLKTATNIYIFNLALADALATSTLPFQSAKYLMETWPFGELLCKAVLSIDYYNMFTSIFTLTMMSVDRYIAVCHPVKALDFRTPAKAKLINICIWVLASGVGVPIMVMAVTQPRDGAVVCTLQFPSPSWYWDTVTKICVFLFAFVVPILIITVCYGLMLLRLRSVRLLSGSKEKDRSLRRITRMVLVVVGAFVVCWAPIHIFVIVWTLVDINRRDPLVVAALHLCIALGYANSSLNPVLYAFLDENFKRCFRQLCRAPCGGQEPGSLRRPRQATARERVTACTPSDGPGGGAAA

[2] = target: Opioid receptors; mu & delta (Rattus norvegicus) (UniProt P33533+P33535); experiment: Ratio of selective binding affinity of mu receptor to that of delta opioid receptor; assay type: protein assay
Chain of Opioid receptors; mu & delta (Rattus norvegicus) (P33533 whole entry, looked up): as the sequence (P33533 whole entry) above
Chain of Opioid receptors; mu & delta (Rattus norvegicus) (P33535 whole entry, looked up): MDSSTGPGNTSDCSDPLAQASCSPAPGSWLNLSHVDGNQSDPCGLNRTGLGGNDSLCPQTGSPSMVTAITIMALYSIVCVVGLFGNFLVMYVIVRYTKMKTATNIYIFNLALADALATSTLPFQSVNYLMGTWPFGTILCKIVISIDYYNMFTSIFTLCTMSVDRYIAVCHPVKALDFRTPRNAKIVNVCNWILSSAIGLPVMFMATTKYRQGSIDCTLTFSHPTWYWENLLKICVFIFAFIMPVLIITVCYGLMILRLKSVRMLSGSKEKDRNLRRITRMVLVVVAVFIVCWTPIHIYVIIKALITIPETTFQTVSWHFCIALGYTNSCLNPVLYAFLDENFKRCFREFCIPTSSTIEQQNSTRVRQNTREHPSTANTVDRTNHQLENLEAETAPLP

[3] = Ratio of selective binding affinity of mu receptor to that of somatostatin receptor

Chain of Mu-type opioid receptor (P33535 whole entry): as the sequence (P33535 whole entry, looked up) above

SMILES | IC50 (Mu-type opioid receptor) [µM] | IC50 [1] [µM] | Ratio [2] | Ratio [3]
C[C@@H](O)[C@H](NC(=O)[C@H]1NC(=O)[C@H]([C@@H](C)O)NC(=O)[C@H](CCCN)NC(=O)C(Cc2c[nH]c3ccccc23)NC(=O)[C@@H](Cc2ccc(O)cc2)NC(=O)[C@@H](NC(=O)[C@H]2Cc3ccccc3CN2C(=O)CN)CSSC1(C)C)C(N)=O (stereo in doubt) [listing 1 of 2 here] | 0.278 | 5.35 |  | 
C[C@@H](O)[C@@H]1NC(=O)[C@H](CCCCN)NC(=O)C(Cc2c[nH]c3ccccc23)NC(=O)[C@H](Cc2ccc(O)cc2)NC(=O)[C@@H](NC(=O)[C@H](N)Cc2ccccc2)CSSC(C)(C)[C@@H](C(=O)N[C@@H](CC(=O)O)C(N)=O)NC1=O (stereo in doubt) | 3.47 | > 10 |  | 
CN[C@H](Cc1ccccc1)C(=O)N[C@H]1CSSC(C)(C)[C@@H](C(=O)N[C@H](C(N)=O)[C@@H](C)O)NC(=O)[C@H]([C@@H](C)O)NC(=O)[C@H](CCCN)NC(=O)C(Cc2c[nH]c3ccccc23)NC(=O)[C@H](Cc2ccc(O)cc2)NC1=O (stereo in doubt) [listing 1 of 2 here] | 0.284 | > 10 |  | 
CN[C@H](Cc1ccccc1)C(=O)N[C@H]1CSSC(C)(C)[C@@H](C(=O)N[C@H](C(N)=O)[C@@H](C)O)NC(=O)[C@H]([C@@H](C)O)NC(=O)[C@H](CCCN)NC(=O)C(Cc2c[nH]c3ccccc23)NC(=O)[C@H](Cc2ccc(O)cc2)NC1=O (stereo in doubt) [listing 2 of 2 here] |  |  | > 35 | 28
C[C@@H](O)[C@@H]1NC(=O)[C@H](CCCCN)NC(=O)C(Cc2c[nH]c3ccccc23)NC(=O)[C@H](Cc2ccc(O)cc2)NC(=O)[C@@H](NC(=O)[C@H](N)Cc2ccccc2)CSSC(C)(C)[C@@H](C(=O)N[C@@H](CC(N)=O)C(N)=O)NC1=O (stereo in doubt) |  |  | > 77 | 6.3
C[C@@H](O)[C@@H]1NC(=O)[C@H](CCCCN)NC(=O)C(Cc2c[nH]c3ccccc23)NC(=O)[C@H](Cc2ccc(O)cc2)NC(=O)[C@@H](NC(=O)[C@H](N)Cc2ccccc2)CSSC(C)(C)[C@@H](C(=O)N[C@@H](CO)C(N)=O)NC1=O (stereo in doubt) |  |  | > 490 | 94
C[C@@H](O)[C@@H]1NC(=O)[C@H](CCCCN)NC(=O)C(Cc2c[nH]c3ccccc23)NC(=O)[C@H](Cc2ccc(O)cc2)NC(=O)[C@@H](NC(=O)[C@H](N)Cc2ccccc2)CSSC(C)(C)[C@@H](C(N)=O)NC1=O (stereo in doubt) |  |  | > 87 | 17
C[C@@H](O)[C@@H]1NC(=O)[C@H](CCCCN)NC(=O)C(Cc2c[nH]c3ccccc23)NC(=O)[C@H](Cc2ccc(O)cc2)NC(=O)[C@@H](NC(=O)[C@H]2Cc3ccccc3CN2)CSSC(C)(C)[C@@H](C(=O)N[C@@H](CO)C(N)=O)NC1=O (stereo in doubt) |  |  | 491 | 192
C[C@@H](O)[C@@H]1NC(=O)[C@H](CCCN)NC(=O)C(Cc2c[nH]c3ccccc23)NC(=O)[C@H](Cc2ccc(O)cc2)NC(=O)[C@@H](NC(=O)[C@H](N)Cc2ccccc2)CSSC(C)(C)[C@@H](C(N)=O)NC1=O (stereo in doubt) |  |  | > 53 | 253
C[C@@H](O)[C@H](NC(=O)[C@H]1NC(=O)[C@H](CCCCN)NC(=O)C(Cc2c[nH]c3ccccc23)NC(=O)[C@@H](Cc2ccc(O)cc2)NC(=O)[C@@H](NC(=O)[C@H]2Cc3ccccc3CN2)CSSC1(C)C)C(N)=O (stereo in doubt) |  |  | > 1 | 1.5
C[C@@H](O)[C@H](NC(=O)[C@H]1NC(=O)[C@H]([C@@H](C)O)NC(=O)[C@H](CCCCN)NC(=O)C(Cc2c[nH]c3ccccc23)NC(=O)[C@@H](Cc2ccc(O)cc2)NC(=O)[C@@H](NC(=O)[C@H]2Cc3ccccc3CN2)CSSC1(C)C)C(N)=O (stereo in doubt) |  |  | 7770 | 791
C[C@@H](O)[C@H](NC(=O)[C@H]1NC(=O)[C@H]([C@@H](C)O)NC(=O)[C@H](CCCN)NC(=O)C(Cc2c[nH]c3ccccc23)NC(=O)[C@@H](Cc2ccc(O)cc2)NC(=O)[C@@H](NC(=O)[C@H]2Cc3ccccc3CN2C(=O)CN)CSSC1(C)C)C(N)=O (stereo in doubt) [listing 2 of 2 here] |  |  | 19 | 70
